Assay results: ChEMBL document CHEMBL3351586, “Diterpenes from a Chinese collection of the brown alga Dictyota plectens” (J Nat Prod, 2014)

Experiments:
[1] = test system: Human immunodeficiency virus 1; test: Antiviral activity against VSV-G protein pseudotyped HIV1 system in HEK293T cells assessed as reduction in p24 level after 48 hrs by ELISA; format: functional, organism-based; settings: Human immunodeficiency virus 1, HEK-293T
How it was run: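 VSV-G-pseudotyped HIV used as a counter-screen to judge the specificity of HA-directed entry inhibitors.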

HEK293 [2] = test: Cytotoxicity against HEK293 cells infected with VSV-G protein pseudotyped HIV1; format: cell-based; settings: Homo sapiens
[3] = Antiinflammatory activity in mouse peritoneal macrophages assessed as inhibition of LPS-induced NO production at 10 uM; format: functional; settings: Peritoneal macrophage cell
[4] = Antiinflammatory activity in mouse peritoneal macrophages assessed as inhibition of LPS-induced NO production at 1 uM; format: functional; settings: Peritoneal macrophage cell
HEK293 [5] = test: Inhibition of Influenza A virus (A/Viet Nam/1203/2004(H5N1)) hemagglutinin-mediated entry in HEK293 cells compound pretreated with target cells for 15 mins prior infection measured 48 hrs post infection by luciferase reporter assay; format: cell-based
How it was run: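 Entry screen: HIV-based pseudotype bearing H5N1 hemagglutinin (HA). Compounds tested at 30.0 μM. Value reported as percent inhibition of HA-mediated entry.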

[6] = Cytotoxicity against HEK293 cells infected with Influenza A virus (A/Viet Nam/1203/2004(H5N1)); format: cell-based; settings: human
How it was run: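 Cytotoxicity measured on 293T cells and reported as CC50 (μmol/L).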

Compound	IC50 [1]	IC50 (HEK293 [2])	inhibition at 10 µM [3]	inhibition at 1 µM [4]	inhibition (HEK293 [5])	CC50 [6]
C=C1CC[C@@H]([C@@](C)(O)CCC=C(C)C)[C@@H](O)[C@@H]2C(C)=CC[C@@H]12	24 µM	> 60 µM	90%	< 50%	–	–
C=C1C[C@H](O)[C@@H]([C@@](C)(O)CCC=C(C)C)[C@@H](O)[C@@H]2C(C)=CC[C@@H]12	–	–	< 50%	–	50%	> 60 µM
C=C1CC[C@@H](O)[C@@]2(C)C[C@@H](OC(C)=O)C3=C(C(C)C)CC[C@]3(C)C[C@]12O	16.1 µM	53 µM	< 50%	–	–	–
C/C1=C/CC/C(C)=C/C[C@@]2(C)CC[C@@](O)(C(C)C)[C@@H]2CC1=O (relative stereo)	–	–	< 50%	–	56%	> 60 µM
CC(=O)OC[C@@H]1/C(C=O)=C\C/C=C(\C)C[C@@H](O)[C@H]1[C@H](C)CCC=C(C)C	21.9 µM	> 60 µM	< 50%	–	–	–
C=C1C[C@@H](O)[C@@H]([C@H](C)CCC=C(C)C)[C@@H](O)[C@@H]2C(C)=CC[C@@H]12	26.1 µM	> 60 µM	< 50%	–	–	–
CC(C)=CCC[C@@H](C)[C@@H]1[C@H](O)C/C(C)=C/C/C=C(/C=O)[C@H]1C=O	–	–	86%	< 50%	59%	> 60 µM
Cc1ccnc2c1NC(=O)c1cccnc1N2C1CC1 [NEVIRAPINE]	0.05 µM	–	–	–	–	–
CC(=O)O[C@H]1C/C=C(\C)CC[C@@H]([C@H](C)CCC=C(C)C)[C@@H](O)/C=C/1C	30.5 µM	> 60 µM	< 50%	–	–	–
CC(C)=CCC[C@@H](C)[C@H]1C2=C(C(=O)OC2)[C@H]2C[C@H]2[C@H](C)C[C@H]1O	–	–	< 50%	–	62%	> 60 µM
